Reference: ChEMBL document CHEMBL1148594, “Novel 4-oxo-1,4-dihydroquinoline-3-carboxamide derivatives as new CB2 cannabinoid receptors agonists: synthesis, pharmacological properties and molecular modeling” (J Med Chem, 2006)

What was measured:
Cannabinoid receptor 2 [1] = target: T1, Cannabinoid receptor 2 (Homo sapiens, UniProt P34972); assay: Displacement of [3H]CP-55940 from human CB2 receptor at 10 uM
In short: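 Single-concentration screen at 10 µM on CHO-hCB2 membranes (40 µg) against 1 nM [3H]-CP-55,940, 1 h at 30 °C, pH 7.4 Tris/MgCl2/EDTA/0.5% BSA. HU-210 10 µM defines nonspecific binding. Filtered, counted, reported as percent specific radioligand displacement. At least four experiments in duplicate, mean ± SEM.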

Cannabinoid receptor 1 [2] = target: T2, Cannabinoid receptor 1 (Homo sapiens, UniProt P21554); assay: Displacement of [3H]SR-141716A from human CB1 receptor at 10 uM
In short: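 Single-concentration screen at 10 µM on membranes of CHO cells stably expressing human CB1 (40 µg) against 1 nM [3H]-SR-141716A, 1 h at 30 °C, pH 7.4 Tris/MgCl2/EDTA/0.5% BSA. HU-210 10 µM for nonspecific binding. Reported as percent displacement. At least four experiments in duplicate.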

Cannabinoid receptor 2 [3] = target: T1, Cannabinoid receptor 2; assay: Effect on human CB2 receptor stimulation by [35S]GTP-gamma-S binding at 10 uM (basal value set at 100%); type: functional
In short: (§1)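 CHO-hCB2 membranes (40 µg) at 30 °C for 1 h in pH 7.4 Tris/MgCl2/EDTA/100 mM NaCl/0.1% BSA with 20 µM GDP. Started by 0.05 nM [35S]-GTPγS (final). Nonspecific binding with 100 µM Gpp(NH)p. Stopped with ice-cold buffer, filtered on GF/B, counted. EC50 by nonlinear regression. Single-point tests at 10 µM, three experiments in duplicate, one-way ANOVA with Dunnett test.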

Cannabinoid receptor 2 [4] = target: T1, Cannabinoid receptor 2; assay: Displacement of [3H]CP-55940 from human CB2 receptor
Cannabinoid receptor 2 [5] = target: T1, Cannabinoid receptor 2; assay: Effect on [35S]GTP-gamma-S binding to human CB2 receptor; type: functional; in short: as §1
[6] = target: Cannabinoid receptor (Homo sapiens) (UniProt P34972+P21554); assay: Selectivity ratio of human CB2 receptor versus human CB1 receptor in human; type: protein assay
In short: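 Ratio of Ki values from [3H]-SR-141716A (hCB1) and [3H]-CP-55,940 (hCB2) competition binding on CHO cell membranes. Ki from IC50 by Cheng-Prusoff, given only when Ki was obtained at both receptors.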

Cannabinoid receptor 1 [7] = target: T2, Cannabinoid receptor 1

Chain of Cannabinoid receptor (Homo sapiens) (P21554 whole entry, looked up): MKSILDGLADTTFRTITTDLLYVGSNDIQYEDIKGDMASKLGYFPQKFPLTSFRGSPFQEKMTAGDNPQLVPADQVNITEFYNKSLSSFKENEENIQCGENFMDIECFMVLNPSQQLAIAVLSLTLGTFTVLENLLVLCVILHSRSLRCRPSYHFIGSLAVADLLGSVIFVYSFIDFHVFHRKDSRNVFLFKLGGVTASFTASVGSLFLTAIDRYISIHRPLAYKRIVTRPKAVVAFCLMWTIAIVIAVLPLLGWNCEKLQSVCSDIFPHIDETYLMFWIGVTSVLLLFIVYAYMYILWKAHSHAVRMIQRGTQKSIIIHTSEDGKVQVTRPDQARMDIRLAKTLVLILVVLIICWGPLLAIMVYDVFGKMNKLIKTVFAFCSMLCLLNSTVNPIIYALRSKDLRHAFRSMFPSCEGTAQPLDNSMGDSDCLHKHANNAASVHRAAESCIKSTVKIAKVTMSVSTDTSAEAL
Chain of Cannabinoid receptor (Homo sapiens) (P34972 whole entry, looked up): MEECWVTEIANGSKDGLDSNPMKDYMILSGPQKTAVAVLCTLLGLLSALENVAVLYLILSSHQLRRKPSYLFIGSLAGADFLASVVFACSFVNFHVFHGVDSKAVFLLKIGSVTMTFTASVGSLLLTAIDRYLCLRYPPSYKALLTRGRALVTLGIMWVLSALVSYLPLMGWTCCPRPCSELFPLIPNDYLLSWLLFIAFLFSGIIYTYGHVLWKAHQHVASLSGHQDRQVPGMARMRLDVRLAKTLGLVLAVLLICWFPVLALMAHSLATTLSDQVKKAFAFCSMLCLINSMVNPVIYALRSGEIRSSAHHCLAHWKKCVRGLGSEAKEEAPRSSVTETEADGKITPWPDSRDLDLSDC
T2 sequence (P21554 whole entry): as the sequence (P21554 whole entry, looked up) above
T1 sequence (P34972 whole entry): as the sequence (P34972 whole entry, looked up) above

Structure (SMILES): CCCCCCn1cc(C(=O)Nc2ccc(OC)cc2)c(=O)c2ccccc21
- Activity (Cannabinoid receptor 2 [1]): 28.2%
- Activity (Cannabinoid receptor 1 [2]): < 10%

Structure (SMILES): CCCCn1cc(C(=O)Nc2cccc3ccccc23)c(=O)c2ccccc21
- Activity (Cannabinoid receptor 2 [3]): 132%
- Activity (Cannabinoid receptor 2 [1]): 85.4%
- Activity (Cannabinoid receptor 1 [2]): 45.3%
- Ki (Cannabinoid receptor 2 [4]): 455 nM

Structure (SMILES): Cc1c(C(=O)c2cccc3ccccc23)c2cccc3c2n1[C@H](CN1CCOCC1)CO3
- Activity (Cannabinoid receptor 2 [3]): 128%
- Emax (Cannabinoid receptor 2 [5]): 126%

Structure (SMILES): CCCCCn1cc(C(=O)O)c(=O)c2ccccc21
- Activity (Cannabinoid receptor 2 [1]): < 15%
- Activity (Cannabinoid receptor 1 [2]): < 20%

Structure (SMILES): CCCCCn1cc(C(=O)N2CCOCC2)c(=O)c2ccccc21
- Activity (Cannabinoid receptor 2 [1]): 36.5%
- Activity (Cannabinoid receptor 1 [2]): < 10%

Structure (SMILES): CCCCCCC(C)(C)c1ccc([C@@H]2C[C@H](O)CC[C@H]2CCCO)c(O)c1
- Activity (Cannabinoid receptor 2 [3]): 146%
- Emax (Cannabinoid receptor 2 [5]): 146%

Structure (SMILES): CCCCCn1cc(C(=O)NCCCc2ccccc2)c(=O)c2ccccc21
- Activity (Cannabinoid receptor 2 [3]): 134%
- Activity (Cannabinoid receptor 2 [1]): 85.5%
- Activity (Cannabinoid receptor 1 [2]): 32.8%
- Ki (Cannabinoid receptor 2 [4]): > 1000 nM

Structure (SMILES): CCCCCn1cc(C(=O)Nc2ccc(-c3ccccc3)cc2)c(=O)c2ccccc21
- Activity (Cannabinoid receptor 2 [1]): < 20%
- Activity (Cannabinoid receptor 1 [2]): < 20%

Structure (SMILES): CCCCCn1cc(C(=O)NC2C3CC4CC(C3)CC2C4)c(=O)c2ccccc21 (stereo not given)
- Activity (Cannabinoid receptor 2 [3]): 130%
- Activity (Cannabinoid receptor 2 [1]): 104%
- Selectivity ratio [6]: 143
- Activity (Cannabinoid receptor 1 [2]): 37.8%
- EC50 (Cannabinoid receptor 2 [5]): 24.8 nM
- Emax (Cannabinoid receptor 2 [5]): 126%
- Ki (Cannabinoid receptor 1 [7]): 1920 nM
- Ki (Cannabinoid receptor 2 [4]): 13.4 nM

Structure (SMILES): CCCCCn1cc(C(=O)NC(C)c2cccc3ccccc23)c(=O)c2ccccc21 (racemic)
- Activity (Cannabinoid receptor 2 [3]): 117%
- Activity (Cannabinoid receptor 2 [1]): 98.9%
- Activity (Cannabinoid receptor 1 [2]): 35.5%
- Ki (Cannabinoid receptor 2 [4]): 174 nM

Structure (SMILES): CCCCCCn1cc(C(=O)Nc2cccc3ccccc23)c(=O)c2ccccc21
- Activity (Cannabinoid receptor 2 [3]): 124%
- Activity (Cannabinoid receptor 2 [1]): 80%
- Activity (Cannabinoid receptor 1 [2]): 53.3%
- Ki (Cannabinoid receptor 2 [4]): 844 nM

Structure (SMILES): CCCCCn1cc(C(=O)Nc2ccc(OC)cc2)c(=O)c2ccccc21
- Activity (Cannabinoid receptor 2 [1]): 60.1%
- Activity (Cannabinoid receptor 1 [2]): < 20%

Structure (SMILES): CCCCCn1cc(C(=O)NCCc2ccccc2)c(=O)c2ccccc21
- Activity (Cannabinoid receptor 2 [3]): 136%
- Activity (Cannabinoid receptor 2 [1]): 98.2%
- Activity (Cannabinoid receptor 1 [2]): 64.8%
- Ki (Cannabinoid receptor 2 [4]): 201 nM

Structure (SMILES): CCCCCn1cc(C(=O)NC(C)c2ccccc2)c(=O)c2ccccc21 (racemic)
- Activity (Cannabinoid receptor 2 [3]): 130%
- Activity (Cannabinoid receptor 2 [1]): 101%
- Activity (Cannabinoid receptor 1 [2]): 68.3%
- Ki (Cannabinoid receptor 2 [4]): 70.8 nM

Structure (SMILES): CCCCn1cc(C(=O)Nc2ccc(OC)cc2)c(=O)c2ccccc21
- Activity (Cannabinoid receptor 2 [1]): 50.5%
- Activity (Cannabinoid receptor 1 [2]): < 20%

Structure (SMILES): CCCCCn1cc(C(=O)NC(C)c2ccc3ccccc3c2)c(=O)c2ccccc21 (racemic)
- Activity (Cannabinoid receptor 2 [3]): 122%
- Activity (Cannabinoid receptor 2 [1]): 82.9%
- Activity (Cannabinoid receptor 1 [2]): < 10%
- Ki (Cannabinoid receptor 2 [4]): > 1000 nM

Structure (SMILES): CCCCCn1cc(C(=O)NCCc2ccc3c(c2)OCO3)c(=O)c2ccccc21
- Activity (Cannabinoid receptor 2 [3]): 136%
- Activity (Cannabinoid receptor 2 [1]): 88.7%
- Activity (Cannabinoid receptor 1 [2]): 43.6%
- Ki (Cannabinoid receptor 2 [4]): 426 nM

Structure (SMILES): CCCC(C)(C)c1ccc2c(c1)OC(C)(C)[C@@H]1CC=C(C)C[C@@H]21
- Activity (Cannabinoid receptor 2 [3]): 148%
- EC50 (Cannabinoid receptor 2 [5]): 146 nM
- Emax (Cannabinoid receptor 2 [5]): 149%
- Ki (Cannabinoid receptor 2 [4]): 20.3 nM

Structure (SMILES): CCCCCn1cc(C(=O)NC2CCCc3ccccc32)c(=O)c2ccccc21 (racemic)
- Activity (Cannabinoid receptor 2 [3]): 123%
- Activity (Cannabinoid receptor 2 [1]): 96.5%
- Selectivity ratio [6]: 17
- Activity (Cannabinoid receptor 1 [2]): 79.7%
- EC50 (Cannabinoid receptor 2 [5]): 157 nM
- Emax (Cannabinoid receptor 2 [5]): 124%
- Ki (Cannabinoid receptor 1 [7]): 1050 nM
- Ki (Cannabinoid receptor 2 [4]): 60.2 nM

Structure (SMILES): Cc1ccc(Cn2nc(C(=O)NC3C4(C)CCC(C4)C3(C)C)cc2-c2ccc(Cl)c(C)c2)cc1 (stereo not given)
- Activity (Cannabinoid receptor 2 [3]): 21.6%
- Emax (Cannabinoid receptor 2 [5]): 21.6%

Structure (SMILES): CCCCCn1cc(C(=O)Nc2cccc3ccccc23)c(=O)c2ccccc21
- Activity (Cannabinoid receptor 2 [3]): 124%
- Activity (Cannabinoid receptor 2 [1]): 90.6%
- Selectivity ratio [6]: 11
- Activity (Cannabinoid receptor 1 [2]): 65.9%
- Ki (Cannabinoid receptor 1 [7]): 4080 nM
- Ki (Cannabinoid receptor 2 [4]): 371 nM

Structure (SMILES): CCCCCn1cc(C(=O)Nc2ccc(Cl)c(Cl)c2)c(=O)c2ccccc21
- Activity (Cannabinoid receptor 2 [3]): 116%
- Activity (Cannabinoid receptor 2 [1]): 68.1%
- Activity (Cannabinoid receptor 1 [2]): < 10%
- Ki (Cannabinoid receptor 2 [4]): > 1000 nM

Structure (SMILES): CCCCCn1cc(C(=O)N[C@@H](C)c2cccc3ccccc23)c(=O)c2ccccc21
- Ki (Cannabinoid receptor 2 [4]): > 1000 nM

Structure (SMILES): CCCCCn1cc(C(=O)NCc2ccc(OC)cc2)c(=O)c2ccccc21
- Activity (Cannabinoid receptor 2 [1]): 51.7%
- Activity (Cannabinoid receptor 1 [2]): < 10%

Structure (SMILES): CCCCCn1cc(C(=O)N[C@H](C)c2ccccc2)c(=O)c2ccccc21
- Activity (Cannabinoid receptor 2 [3]): 124%
- Selectivity ratio [6]: 31
- EC50 (Cannabinoid receptor 2 [5]): 16.8 nM
- Emax (Cannabinoid receptor 2 [5]): 129%
- Ki (Cannabinoid receptor 1 [7]): 1150 nM
- Ki (Cannabinoid receptor 2 [4]): 37.1 nM

Structure (SMILES): CCCCCn1cc(C(=O)N[C@H](C)c2ccc3ccccc3c2)c(=O)c2ccccc21
- Activity (Cannabinoid receptor 2 [3]): 122%
- Ki (Cannabinoid receptor 2 [4]): 584 nM

Structure (SMILES): CCCCCn1cc(C(=O)Nc2ccc3ccccc3c2)c(=O)c2ccccc21
- Activity (Cannabinoid receptor 2 [1]): 63.9%
- Activity (Cannabinoid receptor 1 [2]): < 10%

Structure (SMILES): CCCCCn1cc(C(=O)NCc2ccccc2)c(=O)c2ccccc21
- Activity (Cannabinoid receptor 2 [3]): 129%
- Activity (Cannabinoid receptor 2 [1]): 66.7%
- Activity (Cannabinoid receptor 1 [2]): 50.5%
- Ki (Cannabinoid receptor 2 [4]): > 1000 nM

Structure (SMILES): CCCCCn1cc(C(=O)Nc2ccc(C#N)cc2)c(=O)c2ccccc21
- Activity (Cannabinoid receptor 2 [3]): 133%
- Activity (Cannabinoid receptor 2 [1]): 79.4%
- Activity (Cannabinoid receptor 1 [2]): 49.6%
- Ki (Cannabinoid receptor 2 [4]): 772 nM

Structure (SMILES): CCCCn1cc(C(=O)NCc2ccccc2)c(=O)c2ccccc21
- Activity (Cannabinoid receptor 2 [1]): 44.9%
- Activity (Cannabinoid receptor 1 [2]): 33.6%

Structure (SMILES): CCCCCCC(C)(C)c1cc(O)c2c(c1)OC(C)(C)[C@@H]1CC=C(CO)C[C@@H]21
- Activity (Cannabinoid receptor 2 [3]): 135%
- Emax (Cannabinoid receptor 2 [5]): 135%

Structure (SMILES): CCCCCn1cc(C(=O)NC23CC4CC(CC(C4)C2)C3)c(=O)c2ccccc21
- Activity (Cannabinoid receptor 2 [3]): 126%
- Activity (Cannabinoid receptor 2 [1]): 104%
- Activity (Cannabinoid receptor 1 [2]): 59%
- Ki (Cannabinoid receptor 2 [4]): 16.4 nM

Structure (SMILES): CC12CC3CC(C)(C1)CC(NC(=O)c1cn(Cc4ccccc4)c4ccccc4c1=O)(C3)C2
- Activity (Cannabinoid receptor 2 [3]): 121%
- Activity (Cannabinoid receptor 2 [1]): 86.3%
- Activity (Cannabinoid receptor 1 [2]): 32.5%
- Ki (Cannabinoid receptor 2 [4]): 664 nM

Structure (SMILES): CCCCCn1cc(C(=O)N[C@@H](C)c2ccccc2)c(=O)c2ccccc21
- Ki (Cannabinoid receptor 2 [4]): 784 nM

Structure (SMILES): CCCCCn1cc(C(=O)NC23CC4CC(C)(CC(C)(C4)C2)C3)c(=O)c2ccccc21
- Activity (Cannabinoid receptor 2 [3]): 131%
- Activity (Cannabinoid receptor 2 [1]): 95.6%
- Activity (Cannabinoid receptor 1 [2]): 54.6%
- EC50 (Cannabinoid receptor 2 [5]): 14.1 nM
- Emax (Cannabinoid receptor 2 [5]): 124%
- Ki (Cannabinoid receptor 2 [4]): 15.8 nM

Structure (SMILES): CCCCCn1cc(C(=O)N[C@H](C)c2cccc3ccccc23)c(=O)c2ccccc21
- Activity (Cannabinoid receptor 2 [3]): 119%
- Ki (Cannabinoid receptor 2 [4]): 125 nM

Structure (SMILES): CCCCCn1cc(C(=O)N[C@@H](C)c2ccc3ccccc3c2)c(=O)c2ccccc21
- Ki (Cannabinoid receptor 2 [4]): > 5000 nM

Structure (SMILES): CCCCCCn1cc(C(=O)NCc2ccccc2)c(=O)c2ccccc21
- Activity (Cannabinoid receptor 2 [1]): 54.6%
- Activity (Cannabinoid receptor 1 [2]): 37.4%
